aSyn 5UTR inh – 5' untranslated region of α-synuclein, MLPCN primary screen. alpha-synuclein 5'UTR reporter, inhibitor activity. inhibition, % (tested at 7.5 µM). actives 0.82% (n = 300,000). AID 1813; in the data active = inhibition above about 60%;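 note: H4 neuroglioblastoma cells stably carrying SNCA 5'UTR luciferase fusion; 0% = DMSO wells and 100% = positive control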
Shn3 3UTR inh – Schnurri-3 reporter inhibition in Clone20 osteoblasts | Clone20 osteoblast Shn3 3'UTR firefly luciferase, 24 h | AID 588674 | actives 0.52% (n = 360,000) | inhibition, % at 12.5 µM;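 active = mean inhibition of at least 75% with every replicate also reaching 75%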;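 note: 0% = median of neutral control wells and 100% = pilot-screen positive control compound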
FN deposit inh – fibronectin deposition inhibition | inhibition, % at 12.6 µM | AH1F fibroblasts, Alexa488-fibronectin deposition fluorescence, overnight | actives 0.086% (n = 350,000);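 active = mean inhibition across replicates of 30% or more, regardless of how many single replicates reach that level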;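 note: positive control wells lacked labelled fibronectin entirely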
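Material – AH1F fibroblast monolayer, labelled fibronectin deposition · Reagent – labelled fibronectin 24 nM · Timing – 1 h adhesion, overnight exposure · Measured by – fluorescence at 485 nm excitation, 525 nm emission · Read-out – inhibition of fibronectin deposition signal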
EWS-Fli block – inhibitors of EWS/Fli oncoprotein transcriptional activity; A673 NR0B1-luciferase reporter, viability-normalised; inhibition, % at 12.6 µM; actives 0.67% (n = 350,000); AID 651661;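 active = mean inhibition of at least 50% after viability correction, with every replicate also passing that limit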;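 note: firefly luciferase signal divided by Alamar Blue viability fluorescence both relative to DMSO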
PAX8 reporter – PAX8 transcriptional activity inhibition. RMG-I TPO-luciferase reporter, SteadyGlo, 24 h. inhibition, % at 12.6 µM. actives 1.2% (n = 360,000). AID 652154;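 active = mean replicate inhibition at least 60% with every replicate also reaching 60%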;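 note: luciferase light reporting Pax8 driven TPO promoter activity; plate controls were median of neutral control wells for no effect and mitoxantrone controls for full effect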
EBV LMP1 NFkB – reduces LMP1-driven NF-kappaB luciferase signal | LMP1-induced NF-kappaB luciferase reporter cells, luminescence | inhibition, % at 12.5 µM | actives 0.69% (n = 350,000) | AID 504558; in the data active = inhibition above about 41%;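 note: 0% = neutral control wells and 100% = reference inhibitor control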
DNA binder FP – small molecule DNA binding by fluorescence polarization. AC35, µM (doses to about 68 µM), inactives show top-dose activity change, negative = DNA binding. salmon sperm DNA acridine orange fluorescence polarization. shares compounds with EWS-Fli block. actives 2% (n = 640);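 active = fitted curve reaches a 35% signal fall AC35 below twice the sample's top valid tested dose, actives reach about 48 µM in these data; inactive = the rest, including activity in the rising direction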;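 note: lower polarization ratio signals compound binding to DNA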
Active calls of the source: *; nt = not tested or not shown; ! = repeats disagree; [ ] = another dose, or the depositor's remark. Most compounds without a hit are left out; they make up all but 2.1% or so of the library.

SMILES | aSyn 5UTR inh | Shn3 3UTR inh | FN deposit inh | EWS-Fli block | PAX8 reporter | EBV LMP1 NFkB | DNA binder FP
C/C(=N\Nc1ccc(Cl)cc1)c1ccccn1 | -137.9 | -70.9 | nt | nt | nt | -68.8 | nt
CC(=O)O[C@H]1CC[C@@]2(C)C(CCC3C2CC[C@]2(C)OC(=O)CCC32)C1 (stereo partly specified) | 7.2 | 8.6 | -5.3 | nt | -3.5 | 5.1 | nt
CC(=O)c1ccc(N(C(=O)Cn2nnc3ccccc32)C(C(=O)NCc2ccccc2)c2ccccn2)cc1 (stereo unspecified) | -105.8 | -46.6 | nt | 62.2* | -19.7 | -10.0 | -5.6%
CCC(C)NCC(=O)Nc1cc(S(=O)(=O)N(CC)c2ccccc2)ccc1Cl (stereo unspecified) | -0.1 | 2.9 | 3.5 | nt | -0.4 | 7.4 | nt
N#CCCCSc1nnc(CSc2nc3ccccc3s2)n1-c1ccccc1 | 6.7 | 15.9 | nt | nt | nt | -6.7 | nt
Nc1nc(=S)c2ncn([C@@H]3O[C@H](CO)[C@@H](O)[C@H]3O)c2[nH]1 | nt | 19.1 | 3.7 | 52.6* | 97.3* | -39.5 | -13.2%
O=C(C1CCC1)N1C[C@@H]2N[C@H](C1)C2c1ccc(/C=C/c2ccccc2)cc1 (stereo partly specified) | nt | nt | 9.2 | -8.7 | nt | nt | nt
OCC1OC(n2ccc3c2ncn2ncnc32)C(O)C1O (stereo unspecified) | nt | 9.3 | 6.7 | 70.7* | 71.9* | 13.1 | -10.3%
Cc1ccc(S(=O)(=O)N(C)C[C@@H]2Oc3ccc(NC(=O)CCCCCC(=O)Nc4ccccc4N)cc3CC(=O)N([C@@H](C)CO)C[C@@H]2C)cc1 | nt | nt | nt | 55.8* | 19.5 | nt | -3.5%[56 µM]
C[C@@H]1CN([C@@H](C)CO)C(=O)c2cccc(NS(=O)(=O)c3cn(C)cn3)c2O[C@H]1CN(C)Cc1ccccc1 | nt | nt | nt | -2.5 | -1.3 | nt | nt
N#CC1=C(N)Oc2cc(N)ccc2C1c1cccc(F)c1 (stereo unspecified) | -137.5 | 4.2 | 19.4 | 52.6* | 24.7 | 9.8 | -8.8%
COc1cccc(NC(=O)N(C)C[C@@H]2OCc3ccccc3-c3c(n(C)c4ccccc34)C(=O)N([C@H](C)CO)C[C@@H]2C)c1 | nt | nt | 4.9 | 7.3 | 7.4 | nt | nt
C[C@H]1CN([C@@H](C)CO)C(=O)Cc2cc(NC(=O)Nc3ccc(C(F)(F)F)cc3)ccc2O[C@H]1CN(C)Cc1ccc(Cl)c(Cl)c1 | nt | nt | 19.6 | 5.9 | 49.4 | nt | nt
C[C@@H]1CCCCO[C@@H](CN(C)S(=O)(=O)c2ccc(Cl)cc2)[C@H](C)CN([C@H](C)CO)C(=O)c2cc(NC(=O)NC3CCCCC3)ccc2O1 | nt | nt | nt | -29.5 | 24.2 | nt | nt
O=C(C[C@@H]1C[C@H]2c3cc(NC(=O)CC4CC4)ccc3O[C@H]2[C@H](CO)O1)NCC(F)(F)F | nt | nt | -11.8 | -0.6 | 0.2 | nt | nt
O=C(C[C@H]1CC[C@@H]2[C@H](COC[C@@H](O)CN2S(=O)(=O)c2cccc(Cl)c2)O1)NC1CCC1 | nt | nt | -0.9 | 16.5 | -1.2 | nt | nt
Cc1cc(C(=O)COC(=O)C23CC4CC(CC(O)(C4)C2)C3)c(C)n1-c1c(C)n(C)n(-c2ccccc2)c1=O | 21.8 | 0.2 | -15.7 | -7.1 | 11.5 | 1.6 | nt
CCc1ccc(/C=C2\SC(=S)N(CCCC(=O)NCCCN3CCOCC3)C2=O)cc1 | nt | 77.0 | -3.1 | 85.1* | 62.3* | 36.3 | 0.2%
COC(=O)C[C@H]1CC[C@@H](NC(=O)Nc2ccc(C(F)(F)F)cc2)[C@H](CO)O1 | nt | nt | -5.9 | 69.1* | 4.1 | nt | -16.6%
Cc1cccc(N2CCN(C3C(=O)Nc4ccccc4-n4nnnc43)CC2)c1C (stereo unspecified) | nt | nt | 3.7 | 53.8* | 31.2 | nt | 4.6%
CCOC(=O)Cc1csc(NC(=S)NC(=O)c2ccc(C)cc2)n1 | 27.0 | 35.5 | 3.8 | 81.7* | 43.7 | -2.9 | -0.5%
CCOc1ccc(NC(=O)Nc2cc(C)ccc2F)cc1 | -199.1 | -85.3 | -1.0 | nt | nt | -13.7 | nt
Cc1cccc(Oc2ccc(N)cc2)c1 | 2.0 | -13.6 | 6.9 | nt | nt | -16.3 | nt
CN(C[C@H]1N[C@@H](CO)[C@@H]1c1ccc(C2=CCCC2)cc1)C(=O)c1ccc(F)cc1 | nt | nt | -25.5 | 73.4* | 107.7* | nt | -14.2%
Cc1cc(N/N=C/c2ccccc2O)nc(-c2ccccc2O)n1 | 24.6 | 2.1 | 3.6 | nt | 2.8 | -1.7 | nt
SMILES | aSyn 5UTR inh | Shn3 3UTR inh | FN deposit inh | EWS-Fli block | PAX8 reporter | EBV LMP1 NFkB | DNA binder FP
CC(=O)Nc1ccc(-c2cn3cc(C)ccc3n2)cc1 | 10.6 | -14.3 | nt | nt | -46.4 | -6.6 | nt
COc1ccc2oc(C(=O)NCCc3ccccc3)c(C)c2c1 | 44.9 | 15.7 | 6.3 | 68.7* | 15.4 | 53.8* | -12.1%
CN(C)c1ccc(N=Nc2ccccc2Br)cc1 | 47.4 | 8.4 | 5.3 | 52.8* | -19.3 | -62.8 | -5.2%
C(=N\Nc1ccc2ccccc2n1)/c1ccc2c(c1)OCCO2 | 108.4* | 31.8 | -14.4 | 85.9* | 73.0* | 61.1* | -13.9%
C[C@@H]1CN([C@H](C)CO)C(=O)c2cc(NC(=O)CCCCCC(=O)Nc3ccccc3N)ccc2O[C@@H]1CN(C)Cc1ccc(Cl)c(Cl)c1 | nt | nt | nt | 68.6* | nt | nt | -0.6%
CCN1CCN(/C=N/c2nc3c(s2)CCCC3)CC1 | 65.6* | 45.3 | nt | 57.2* | nt | 55.2* | -10.4%
C[C@@H]1CN([C@H](C)CO)C(=O)Cc2cc(NC(=O)C3CC3)ccc2O[C@@H]1CN(C)Cc1ccc(C(=O)O)cc1 | nt | nt | 5.1 | 5.5 | nt | nt | nt
C[C@H]1CN([C@@H](C)CO)C(=O)Cc2cc(NC(=O)Cc3ccccc3)ccc2O[C@H]1CN(C)C | nt | nt | nt | -2.9 | -18.8 | nt | nt
Cn1ccc2cc(-c3ccc4ncnc(NCc5cccs5)c4c3)ccc21 | nt | 17.4 | 22.8 | 50.8* | 82.6* | 9.7 | -12.7%
COC(=O)C[C@@H]1CC[C@@H]2[C@@H](COc3ccc(NC(=O)Nc4ccc(C#N)cc4)cc3C(=O)N2C)O1 | nt | nt | -5.8 | 78.1* | -5.5 | nt | 12.2%
C[C@H]1CCCCO[C@H](CN(C)C(=O)Cc2ccccc2)[C@@H](C)CN([C@@H](C)CO)C(=O)c2cc(NC(=O)C3CCCCC3)ccc2O1 | nt | nt | nt | -0.2 | -19.4 | nt | nt
CN(C)c1ccc(Cc2ccc(N(C)C)cc2)cc1 | nt | -6.1 | -2.7 | -9.9 | 3.1 | 5.4 | nt
O=c1[nH]c(=O)n([C@H]2C[C@H](O)[C@@H](CO)O2)cc1F | 80.2* | 76.4 | 8.0 | 64.4* | 17.4 | 50.0* | -5.1%
C/C=C/c1ccc([C@@H]2[C@H](CO)N(C(=O)CC)C23CN(S(C)(=O)=O)C3)cc1 | nt | nt | nt | -1.1 | nt | nt | nt
COc1ccc2nc(C)cc(N/N=C/c3ccccc3)c2c1 | nt | 19.3 | nt | nt | nt | -20.9 | nt
COc1ccc(S(=O)(=O)Nc2ccc3c(c2)C(=O)N([C@H](C)CO)C[C@H](C)[C@H](CN(C)C(=O)Nc2ccc(C(F)(F)F)cc2)OCCCC[C@@H](C)O3)cc1 | nt | nt | -15.2 | -1.3 | 24.7 | nt | nt
Cc1c(Cl)cccc1NC(=O)Cn1cc(C(F)(F)F)cc(Cl)c1=O | -2.6 | -21.6 | -0.3 | -8.5 | 0.7 | 3.1 | nt
COc1ccc(/C=N/Nc2cc(C)nc(-n3nc(C)cc3C)n2)cc1 | 5.8 | 52.8 | -5.5 | nt | 12.0 | 19.6 | nt
Cc1ccc(/C=N/Nc2ccnc3cc(Cl)ccc23)c(C)c1 | 38.4 | 4.2 | 11.7 | 76.4* | 11.2 | 5.1 | -7.9%
Clc1ccc(-c2c[n+](Cc3ccc(Cl)cc3Cl)c3n2CCCCC3)cc1 | 8.0 | 46.8 | 2.2 | 7.5 | 22.0 | 13.9 | nt
